# Laboratory results from ChEMBL document CHEMBL1649362, “Cytotoxic triterpenoids from Maytenus retusa” (J Nat Prod, 2010).
# Counter-ions that a name gives are not always drawn.
# Tested on: HL-60
# Assay: Cytotoxicity against human HL60 cells at 30 uM after 48 hrs by MTT assay
# Type: functional
# Conditions: HL-60, 48 h
# Method in brief: (§1)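 HL60 cells (ATCC) grown in RPMI with 10% FBS and seeded at 10 000 cells/well. After 48 h exposure, MTT added (0.5 mg/mL final) for 3 h at 37 °C. Formazan dissolved in SDS-HCl (20% SDS, 0.02 M HCl) and read at 570 nm. IC50 obtained by nonlinear regression.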
row,Structure (SMILES),inhibition at 30 µM
1,COC(=O)[C@@]1(C)C[C@@H]2[C@@](C)(CC[C@]3(C)C4CC(=O)c5c(cc(O)c(O)c5C)[C@]4(C)CC[C@@]23C)CC1=O (stereo partly drawn) [BLEPHARODOL],100%
2,CC1=C(O)C(=O)CC2[C@]3(C)CC[C@@]4(C)[C@@H]5C[C@](C)(C(=O)O)CC[C@]5(C)CC[C@]4(C)C3CC[C@]12C=O (stereo partly drawn) [CANGORONINE],60%
3,COC(=O)[C@]1(C)CC[C@]2(C)CC[C@]3(C)C4C(=O)C=C5C(=CC(=O)C(O)=C5C)[C@]4(C)CC[C@@]3(C)C2C1 (stereo partly drawn) [DISPERMOQUINONE],100%
4,COc1cccc2c1C(=O)c1c(O)c3c(c(O)c1C2=O)C[C@@](O)(C(=O)CO)C[C@@H]3O[C@H]1C[C@H](N)[C@H](O)[C@H](C)O1 [DOXORUBICIN HYDROCHLORIDE],100%

# Tested on: MCF7
# Assay: Cytotoxicity against human MCF7 cells after 48 hrs by MTT assay
# Type: functional, cell-based
# Conditions: MCF7, 48 h
# Method in brief: (§2)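 MCF-7 cells (ATCC) maintained in DMEM with 10% FBS and plated at 10 000 cells/well. MTT (0.5 mg/mL final) then incubated 3 h at 37 °C. Formazan solubilized in 20% SDS/0.02 M HCl and absorbance read at 570 nm. IC50 from nonlinear regression.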
row,Structure (SMILES),IC50
1,COC(=O)[C@]1(C)CC[C@]2(C)CC[C@]3(C)C4C(=O)C=C5C(=CC(=O)C(O)=C5C)[C@]4(C)CC[C@@]3(C)C2C1 (stereo partly drawn) [DISPERMOQUINONE],> 30000 nM
2,COc1cccc2c1C(=O)c1c(O)c3c(c(O)c1C2=O)C[C@@](O)(C(=O)CO)C[C@@H]3O[C@H]1C[C@H](N)[C@H](O)[C@H](C)O1 [DOXORUBICIN HYDROCHLORIDE],> 10000 nM

# Tested on: HL-60
# Assay: Cytotoxicity against human HL60 cells at 1 uM after 48 hrs by MTT assay
# Type: functional
# Conditions: HL-60, 48 h
# Method in brief: as §1
row,Structure (SMILES),inhibition at 1 µM
1,COC(=O)[C@@]1(C)C[C@@H]2[C@@](C)(CC[C@]3(C)C4CC(=O)c5c(cc(O)c(O)c5C)[C@]4(C)CC[C@@]23C)CC1=O (stereo partly drawn) [BLEPHARODOL],69%
2,CC1=C(O)C(=O)CC2[C@]3(C)CC[C@@]4(C)[C@@H]5C[C@](C)(C(=O)O)CC[C@]5(C)CC[C@]4(C)C3CC[C@]12C=O (stereo partly drawn) [CANGORONINE],40%
3,COC(=O)[C@]1(C)CC[C@]2(C)CC[C@]3(C)C4C(=O)C=C5C(=CC(=O)C(O)=C5C)[C@]4(C)CC[C@@]3(C)C2C1 (stereo partly drawn) [DISPERMOQUINONE],0%
4,COc1cccc2c1C(=O)c1c(O)c3c(c(O)c1C2=O)C[C@@](O)(C(=O)CO)C[C@@H]3O[C@H]1C[C@H](N)[C@H](O)[C@H](C)O1 [DOXORUBICIN HYDROCHLORIDE],100%

# Tested on: MCF7
# Assay: Cytotoxicity against human MCF7 cells at 1 uM after 48 hrs by MTT assay
# Type: functional
# Conditions: MCF7, 48 h
# Method in brief: as §2
row,Structure (SMILES),inhibition at 1 µM
1,COC(=O)[C@@]1(C)C[C@@H]2[C@@](C)(CC[C@]3(C)C4CC(=O)c5c(cc(O)c(O)c5C)[C@]4(C)CC[C@@]23C)CC1=O (stereo partly drawn) [BLEPHARODOL],15%
2,CC1=C(O)C(=O)CC2[C@]3(C)CC[C@@]4(C)[C@@H]5C[C@](C)(C(=O)O)CC[C@]5(C)CC[C@]4(C)C3CC[C@]12C=O (stereo partly drawn) [CANGORONINE],16%
3,COC(=O)[C@]1(C)CC[C@]2(C)CC[C@]3(C)C4C(=O)C=C5C(=CC(=O)C(O)=C5C)[C@]4(C)CC[C@@]3(C)C2C1 (stereo partly drawn) [DISPERMOQUINONE],9%
4,COc1cccc2c1C(=O)c1c(O)c3c(c(O)c1C2=O)C[C@@](O)(C(=O)CO)C[C@@H]3O[C@H]1C[C@H](N)[C@H](O)[C@H](C)O1 [DOXORUBICIN HYDROCHLORIDE],69%

# Tested on: MCF7
# Assay: Cytotoxicity against human MCF7 cells at 30 uM after 48 hrs by MTT assay
# Type: functional
# Conditions: MCF7, 48 h
# Method in brief: as §2
row,Structure (SMILES),inhibition at 30 µM
1,COC(=O)[C@@]1(C)C[C@@H]2[C@@](C)(CC[C@]3(C)C4CC(=O)c5c(cc(O)c(O)c5C)[C@]4(C)CC[C@@]23C)CC1=O (stereo partly drawn) [BLEPHARODOL],7%
2,CC1=C(O)C(=O)CC2[C@]3(C)CC[C@@]4(C)[C@@H]5C[C@](C)(C(=O)O)CC[C@]5(C)CC[C@]4(C)C3CC[C@]12C=O (stereo partly drawn) [CANGORONINE],15%
3,COC(=O)[C@]1(C)CC[C@]2(C)CC[C@]3(C)C4C(=O)C=C5C(=CC(=O)C(O)=C5C)[C@]4(C)CC[C@@]3(C)C2C1 (stereo partly drawn) [DISPERMOQUINONE],60%
4,COc1cccc2c1C(=O)c1c(O)c3c(c(O)c1C2=O)C[C@@](O)(C(=O)CO)C[C@@H]3O[C@H]1C[C@H](N)[C@H](O)[C@H](C)O1 [DOXORUBICIN HYDROCHLORIDE],98%

# Tested on: MCF7
# Assay: Cytotoxicity against human MCF7 cells at 10 uM after 48 hrs by MTT assay
# Type: functional
# Conditions: MCF7, 48 h
# Method in brief: as §2
row,Structure (SMILES),inhibition at 10 µM
1,COC(=O)[C@@]1(C)C[C@@H]2[C@@](C)(CC[C@]3(C)C4CC(=O)c5c(cc(O)c(O)c5C)[C@]4(C)CC[C@@]23C)CC1=O (stereo partly drawn) [BLEPHARODOL],8%
2,CC1=C(O)C(=O)CC2[C@]3(C)CC[C@@]4(C)[C@@H]5C[C@](C)(C(=O)O)CC[C@]5(C)CC[C@]4(C)C3CC[C@]12C=O (stereo partly drawn) [CANGORONINE],9%
3,COC(=O)[C@]1(C)CC[C@]2(C)CC[C@]3(C)C4C(=O)C=C5C(=CC(=O)C(O)=C5C)[C@]4(C)CC[C@@]3(C)C2C1 (stereo partly drawn) [DISPERMOQUINONE],25%
4,COc1cccc2c1C(=O)c1c(O)c3c(c(O)c1C2=O)C[C@@](O)(C(=O)CO)C[C@@H]3O[C@H]1C[C@H](N)[C@H](O)[C@H](C)O1 [DOXORUBICIN HYDROCHLORIDE],76%

# Tested on: HL-60
# Assay: Cytotoxicity against human HL60 cells at 10 uM after 48 hrs by MTT assay
# Type: functional
# Conditions: HL-60, 48 h
# Method in brief: as §1
row,Structure (SMILES),inhibition at 10 µM
1,COC(=O)[C@@]1(C)C[C@@H]2[C@@](C)(CC[C@]3(C)C4CC(=O)c5c(cc(O)c(O)c5C)[C@]4(C)CC[C@@]23C)CC1=O (stereo partly drawn) [BLEPHARODOL],79%
2,CC1=C(O)C(=O)CC2[C@]3(C)CC[C@@]4(C)[C@@H]5C[C@](C)(C(=O)O)CC[C@]5(C)CC[C@]4(C)C3CC[C@]12C=O (stereo partly drawn) [CANGORONINE],48%
3,COC(=O)[C@]1(C)CC[C@]2(C)CC[C@]3(C)C4C(=O)C=C5C(=CC(=O)C(O)=C5C)[C@]4(C)CC[C@@]3(C)C2C1 (stereo partly drawn) [DISPERMOQUINONE],100%
4,COc1cccc2c1C(=O)c1c(O)c3c(c(O)c1C2=O)C[C@@](O)(C(=O)CO)C[C@@H]3O[C@H]1C[C@H](N)[C@H](O)[C@H](C)O1 [DOXORUBICIN HYDROCHLORIDE],89%

# Tested on: HL-60
# Assay: Cytotoxicity against human HL60 cells after 48 hrs by MTT assay
# Type: functional, cell-based
# Conditions: HL-60, 48 h
# Method in brief: as §1
row,Structure (SMILES),IC50
1,COC(=O)[C@]1(C)CC[C@]2(C)CC[C@]3(C)C4C(=O)C=C5C(=CC(=O)C(O)=C5C)[C@]4(C)CC[C@@]3(C)C2C1 (stereo partly drawn) [DISPERMOQUINONE],1700 nM
2,COc1cccc2c1C(=O)c1c(O)c3c(c(O)c1C2=O)C[C@@](O)(C(=O)CO)C[C@@H]3O[C@H]1C[C@H](N)[C@H](O)[C@H](C)O1 [DOXORUBICIN HYDROCHLORIDE],100 nM
